Data from ChEMBL document CHEMBL1123636 (J Med Chem, 1987).
Where a SMILES comes first, the peptide text is derived from it. Side-chain parts run from the residue outwards. The star is where a group is joined. Oxymorphamine(6α) = CN1CC[C@]23c4c5ccc(O)c4O[C@H]2[C@@H](N*)CC[C@@]3(O)[C@H]1C5

Tests used:
Cavia porcellus [1] = organism: Cavia porcellus; assay: Ke value for naloxone versus compound in the guinea pig ileum (GPI) in order to distinguish between mu- and delta-mediated effects; format: functional
Summary of the method: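 Electrically stimulated guinea pig ileum. Naloxone antagonism measured against each agonist and expressed as a Ke, used to tell μ- from δ- or κ-mediated effects.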

Mus musculus [2] = assay: Analgesic potency (antinociceptive activity) (administered icv) at peak time of 20 min in male Swiss-Webster mice; format: functional
Summary of the method: (§1)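 Intracerebroventricular dosing in male Swiss-Webster mice. Antinociception scored by the acetic acid writhing test at the peak time of analgesia, 10 or 20 min after injection depending on compound.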

Mus musculus [3] = organism: Mus musculus; assay: Opioid agonist potencies was determined by mouse vas deferens (MVD); format: functional
Mu-type opioid receptor [4] = molecular target: T1, Mu-type opioid receptor (Cavia porcellus, UniProt P97266); assay: Binding affinity of Opioid receptor mu 1 by the displacement of mu-selective [3H]DAGO from brain membrane preparations.
T1 sequence (P97266 whole entry): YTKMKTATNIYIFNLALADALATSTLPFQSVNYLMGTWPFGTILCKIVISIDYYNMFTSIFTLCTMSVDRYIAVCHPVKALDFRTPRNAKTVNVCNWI
Summary of the method: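 Competitive displacement of the μ-selective radioligand [3H]DAGO from brain membrane preparations ([…]). Affinity taken from ligand displacement.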

Cavia porcellus [5] = organism: Cavia porcellus; assay: Opioid agonist potencies was determined by electrically stimulated guinea pig ileum (GPI); format: functional
Mus musculus [6] = assay: Analgesic potency (antinociceptive activity) (administered icv) at peak time of 10 min in male Swiss-Webster mice; format: functional; summary of the method: as §1
Mu-type opioid receptor [7] = molecular target: T1, Mu-type opioid receptor; assay: Binding affinity of Opioid receptor mu 1 mu 1 by the displacement of mu-selective [3H]DAGO from brain membrane preparations.

| Compound | Ke (Cavia porcellus [1]) [nM] | ED50 (Mus musculus [2]) [nM] | IC50 (Mus musculus [3]) [nM] | Ki (Mu-type opioid receptor [4]) [nM] | IC50 (Cavia porcellus [5]) [nM] | ED50 (Mus musculus [6]) [nM] | Ki (Mu-type opioid receptor [7]) [nM] |
| --- | --- | --- | --- | --- | --- | --- | --- |
| CC(=O)N[C@H]1CC[C@@]2(O)[C@H]3Cc4ccc(O)c5c4[C@@]2(CCN3C)[C@H]1O5 | 0.88 | 5.4 | 166 | 1.81 | 136 |  |  |
| CC(=O)NCC(=O)NCC(=O)N[C@H]1CC[C@@]2(O)[C@H]3Cc4ccc(O)c5c4[C@@]2(CCN3C)[C@H]1O5 | 1.55 | 3.1 | 78 | 5.48 | 82.3 |  |  |
| CC(C)C[C@H](NC(=O)[C@H](Cc1ccccc1)NC(=O)CNC(=O)[C@H](CCC(=O)N[C@H]1CC[C@@]2(O)[C@H]3Cc4ccc(O)c5c4[C@@]2(CCN3C)[C@H]1O5)NC(=O)[C@@H](N)Cc1ccc(O)cc1)C(=O)O (H-YE(Oxymorphamine(6α))GFL-OH) | 1.02 | 0.7 | 26.9 | 19.1 | 7.5 |  |  |
| CC(C)C[C@H](NC(=O)[C@H](Cc1ccccc1)NC(=O)CNC(=O)[C@H](CCC(=O)NCC(=O)NCC(N)=O)NC(=O)[C@@H](N)Cc1ccc(O)cc1)C(=O)O (H-YE([Gly-Gly-NH2])GFL-OH) | 2.32 |  | 61.8 | 52.9 | 597 | 60 |  |
| CC(C)C[C@H](NC(=O)[C@H](Cc1ccccc1)NC(=O)CNC(=O)[C@H](CCC(=O)NCC(=O)NCC(=O)N[C@H]1CC[C@@]2(O)[C@H]3Cc4ccc(O)c5c4[C@@]2(CCN3C)[C@H]1O5)NC(=O)[C@@H](N)Cc1ccc(O)cc1)C(=O)O (H-YE([Gly-Gly-Oxymorphamine(6α)])GFL-OH) | 1.32 | 5 | 47.7 | 11.1 | 57.2 |  |  |
| CC(C)C[C@H](NC(=O)[C@H](Cc1ccccc1)NC(=O)CNC(=O)CNC(=O)[C@@H](N)Cc1ccc(O)cc1)C(=O)O [ENKEPHALIN] | 1.53 |  |  |  |  |  |  |
| CN1CC[C@]23c4c5ccc(O)c4O[C@H]2C(=O)CC[C@@]3(O)[C@H]1C5 [OXYMORPHONE] |  |  |  |  |  | 24 |  |
| H-YQGFL-OH | 1.63 |  | 123 |  | 210 | 84 | 21.7 |
